Test results from ChEMBL document CHEMBL1148102, “New chlorinated diphenyl ethers from an Aspergillus species” (J Nat Prod, 2002).
In brackets after ≈: the same amount, converted by molar mass. Activity calls are given as the source filed them. The calls are words filed in the database; no cut-off is given here.

Legend:
Gaeumannomyces tritici = assay: Antimicrobial activity against Gaeumannomyces graminis var. tritici at <200 ppm; type: functional, organism-based
Procedure, shortened: (§1)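 Antifungal test by the dialysis membrane overlay technique against the phytopathogenic fungus. Compounds were assessed at concentrations below 200 ppm.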

Escherichia coli = assay: Antimicrobial activity against Escherichia coli at <200 ppm; type: functional, organism-based
Caenorhabditis elegans = assay: Antinematodal activity against Caenorhabditis elegans after 16 to 24 hrs; type: functional
Procedure, shortened: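 Model nematode C. elegans exposed to compounds in a bioassay. Lethality was scored over 16-24 h and reported as the concentration in ppm lethal to 90% (LD90) or 50% (LD50) of worms.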

Rhizoctonia solani = assay: Antimicrobial activity against Rhizoctonia solani at <200 ppm; type: functional, organism-based; procedure, shortened: as §1
Endothelin-1 receptor = target: T1, Endothelin-1 receptor (Rattus norvegicus, UniProt P26684); assay: Displacement of endothelin-1 from ETA receptor in rat A10 cells; type: cell-based
T1 sequence (P26684 whole entry): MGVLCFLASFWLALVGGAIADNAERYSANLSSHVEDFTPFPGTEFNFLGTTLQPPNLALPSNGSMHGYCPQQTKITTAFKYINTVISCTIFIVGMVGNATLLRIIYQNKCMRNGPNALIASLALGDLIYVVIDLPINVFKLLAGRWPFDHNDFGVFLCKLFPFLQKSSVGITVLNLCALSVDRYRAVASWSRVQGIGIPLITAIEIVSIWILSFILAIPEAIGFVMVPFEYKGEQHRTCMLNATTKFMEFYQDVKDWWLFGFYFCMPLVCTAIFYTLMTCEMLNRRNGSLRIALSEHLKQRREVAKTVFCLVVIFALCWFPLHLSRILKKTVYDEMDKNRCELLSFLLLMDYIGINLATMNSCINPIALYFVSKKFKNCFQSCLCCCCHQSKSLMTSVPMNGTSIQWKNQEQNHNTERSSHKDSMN

Structure (SMILES)	Activity (Gaeumannomyces tritici)	Activity (Escherichia coli)	LD90 (Caenorhabditis elegans)	Activity (Rhizoctonia solani)	LC50 (Caenorhabditis elegans; Caenorhabditis elegans, read-out: LD50 (the source's name))	IC50 (Endothelin-1 receptor)
COC(=O)c1cc(O)cc(OC)c1Oc1c(Cl)c(C)c(Cl)c(O)c1C(=O)OC [METYL DICHLOROASTERRATE]	inactive	inactive	75 ppm	inactive	–	–
COC(=O)c1cc(O)cc(OC)c1Oc1cc(C)c(Cl)c(O)c1C(=O)OC [METHYL CHLOROASTERRATE]	inactive	inactive	–	inactive	100 µg/mL (≈ 252 µM)	–
COC(=O)c1cc(O)cc(OC)c1Oc1cc(C)cc(O)c1C(=O)O [ASTERRIC ACID]	inactive	inactive	50 ppm	inactive	–	10 µM
COC(=O)c1cc(O)cc(OC)c1Oc1cc(C)cc(O)c1C(=O)OC [METHYL ASTERRATE]	inactive	inactive	75 ppm	inactive	–	–
COC(=O)c1cc(O)cc(OC)c1C(=O)c1c(O)cc(C)cc1O [SULOCHRIN]	inactive	inactive	50 ppm	inactive	–	–
